By MIC is commonly meant the smallest concentration in the dilution series that meets the test's criterion for growth inhibition. Lower therefore signals inhibition by little substance.

≈ marks a conversion by molar mass, not a printed value. Calls of active or inactive are those of the source. Bounds are passed on as bounds.

These results are taken from ChEMBL document CHEMBL4270541, “Synthesis and antimicrobial evaluation of amino sugar-based naphthoquinones and isoquinoline-5,8-diones and their halogenated compounds” (Eur J Med Chem, 2018).

The test system of data set [1] is Pseudomonas aeruginosa. Put plainly: Bactericidal activity against Pseudomonas aeruginosa INCQS 00099 ATCC 27853 incubated for 24 hrs followed by transfer of microbial suspension to agar plates and measured after 24 hrs post transfer by resazurin dye-based colorimetric analysis. The class given is functional. As to conditions: INCQS 00099 ATCC 27853, 24 h, read-out: MBC99.9. Summed up:
(§1)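 For MBC, 10 µL from each clear MIC well was plated on agar and incubated 24 h at 37°C. MBC is the minimum concentration inhibiting 99.9% of growth. […] Triplicate.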

In another data set the test system is Enterococcus faecalis. The experiment in a line: Antimicrobial activity against Enterococcus faecalis INCQS 00234 ATCC 29212 assessed as zone of inhibition at 5 mg/ml after 18 to 24 hrs by disc diffusion method. The class given is functional. As to conditions: ATCC 29212 INCQS 00234, read-out: IZ. A general note: A growth-free zone around the sample is the usual read-out of agar diffusion tests.

The subject of data set [2] is Escherichia coli. The experiment in a line: Ratio of MBC99.9 to MIC for Escherichia coli INCQS 00033 ATCC 25922. The class given is functional, ATCC 25922 INCQS 00033. Summed up:
(§2)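 MBC/MIC ratio from the 24 h, 37°C microdilution MIC and the agar-plating MBC (99.9% growth inhibition). A ratio ≤2 was classed as bactericidal and ≥4 as bacteriostatic.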

Data set [3] concerns Staphylococcus aureus. The experiment in a line: Antimicrobial activity against Staphylococcus aureus INCQS 00015 ATCC 25923 assessed as zone of inhibition at 5 mg/ml after 18 to 24 hrs by disc diffusion method. The following applies: read-out: IZ. The class given is functional.
The test system of data set [4] is Staphylococcus epidermidis. The experiment in a line: Antimicrobial activity against Staphylococcus epidermidis INCQS 00016 ATCC 12228 after 24 hrs by microdilution assay. In kind it is functional. As to conditions: ATCC 12228 INCQS 00016, 24 h.
Data set [5] concerns Staphylococcus aureus. Put plainly: Antimicrobial activity against methicillin-resistant Staphylococcus aureus BMB9393 at 256 ug/ml after 24 hrs by microdilution assay. In kind it is functional, organism-based. A general note: In broth dilution the organism is exposed to a series of concentrations in liquid medium.
The subject of data set [6] is Staphylococcus aureus. The experiment in a line: Bactericidal activity against methicillin-resistant Staphylococcus aureus BMB9393 at 256 ug/ml incubated for 24 hrs followed by transfer of microbial suspension to agar plates and measured after 24 hrs post transfer by resazurin dye-based colorimetric analysis. The class given is functional, organism-based. The procedure, abridged: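 From MIC wells with no visible growth, 10 µL is transferred to agar plates and incubated 24 h at 37°C. MBC is the minimum concentration inhibiting 99.9% of growth. […] Triplicate.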
(In general: The colour change of resazurin is a common sign of viable cells or microbes.)

Data set [7] deals with Staphylococcus aureus. The experiment in a line: Bactericidal activity against Staphylococcus aureus INCQS 00015 ATCC 25923 at 256 ug/ml incubated for 24 hrs followed by transfer of microbial suspension to agar plates and measured after 24 hrs post transfer by resazurin dye-based colorimetric analysis. In kind it is functional, organism-based. The procedure, abridged: as §1

Data set [8] concerns Staphylococcus epidermidis. The experiment in a line: Antimicrobial activity against Staphylococcus epidermidis INCQS 00016 ATCC 12228 assessed as zone of inhibition at 5 mg/ml after 18 to 24 hrs by disc diffusion method. In kind it is functional. The following applies: ATCC 12228 INCQS 00016, read-out: IZ.
Data set [9] has as its system Staphylococcus epidermidis. Put plainly: Bactericidal activity against Staphylococcus epidermidis INCQS 00016 ATCC 12228 incubated for 24 hrs followed by transfer of microbial suspension to agar plates and measured after 24 hrs post transfer by resazurin dye-based colorimetric analysis. The class given is functional. The following applies: ATCC 12228 INCQS 00016, 24 h, read-out: MBC99.9. The procedure, abridged: as §1

In data set [10] the test system is Staphylococcus aureus. Put plainly: Antimicrobial activity against Staphylococcus aureus INCQS 00015 ATCC 25923 at 256 ug/ml after 24 hrs by microdilution assay. In kind it is functional, organism-based.
The subject of data set [11] is Staphylococcus aureus. The experiment in a line: Antimicrobial activity against methicillin-resistant Staphylococcus aureus BMB9393 assessed as zone of inhibition at 5 mg/ml after 18 to 24 hrs by disc diffusion method. The following applies: read-out: IZ. The class given is functional.
A further data set has as its system Klebsiella pneumoniae. Put plainly: Antimicrobial activity against Klebsiella pneumoniae INCQS 00083 ATCC 4352 assessed as zone of inhibition at 5 mg/ml after 18 to 24 hrs by disc diffusion method. The class given is functional. The following applies: read-out: IZ.
Data set [12] has as its system Pseudomonas aeruginosa. The experiment in a line: Antimicrobial activity against Pseudomonas aeruginosa INCQS 00099 ATCC 27853 after 24 hrs by microdilution assay. The following applies: INCQS 00099 ATCC 27853, 24 h. In kind it is functional.
Data set [13] in a line: Hemolytic activity against human erythrocytes assessed as hemolysis at 200 ug/ml after 3 hrs by spectrophotometric analysis relative to control. In kind it is ADME, cell-based, Erythrocyte. The following applies: read-out: Activity. Summed up: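 Erythrocytes collected in citrate tubes, washed three times with PBS pH 7.4 by centrifugation and resuspended in PBS. Incubated with compounds at 200 µg/mL for 3 h at 37°C. Released hemoglobin was read in the supernatant at 545 nm against 1% Triton X-100 (complete lysis) and 1% DMSO (negative control). Below 10% hemolysis was taken as hemocompatible. Three independent experiments.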

Data set [14] deals with Escherichia coli. Put plainly: Antimicrobial activity against Escherichia coli INCQS 00033 ATCC 25922 assessed as zone of inhibition at 5 mg/ml after 18 to 24 hrs by disc diffusion method. The following applies: ATCC 25922 INCQS 00033, read-out: IZ. In kind it is functional.
The subject of data set [15] is Pseudomonas aeruginosa. The experiment in a line: Ratio of MBC99.9 to MIC for Pseudomonas aeruginosa INCQS 00099 ATCC 27853. In kind it is functional. The procedure, abridged: as §2
Data set [16] concerns Staphylococcus epidermidis. Put plainly: Ratio of MBC99.9 to MIC for Staphylococcus epidermidis INCQS 00016 ATCC 12228. In kind it is functional, ATCC 12228 INCQS 00016. The procedure, abridged: as §2
Data set [17] deals with Staphylococcus simulans. Put plainly: Antimicrobial activity against Staphylococcus simulans INCQS 00254 ATCC 27851 at 256 ug/ml after 24 hrs by microdilution assay. The class given is functional, organism-based.
Data set [18] concerns Pseudomonas aeruginosa. The experiment in a line: Antimicrobial activity against Pseudomonas aeruginosa INCQS 00099 ATCC 27853 assessed as zone of inhibition at 5 mg/ml after 18 to 24 hrs by disc diffusion method. In kind it is functional. As to conditions: read-out: IZ.
For data set [19], the system named is Escherichia coli. The experiment in a line: Bactericidal activity against Escherichia coli INCQS 00033 ATCC 25922 incubated for 24 hrs followed by transfer of microbial suspension to agar plates and measured after 24 hrs post transfer by resazurin dye-based colorimetric analysis. In kind it is functional. The following applies: ATCC 25922 INCQS 00033, 24 h, read-out: MBC99.9. The procedure, abridged:
as §1

Data set [20] has as its system Staphylococcus simulans. The experiment in a line: Bactericidal activity against Staphylococcus simulans INCQS 00254 ATCC 27851 at 256 ug/ml incubated for 24 hrs followed by transfer of microbial suspension to agar plates and measured after 24 hrs post transfer by resazurin dye-based colorimetric analysis. The class given is functional, organism-based. Summed up: as §1

Data set [21] relates to Escherichia coli. Put plainly: Antimicrobial activity against Escherichia coli INCQS 00033 ATCC 25922 after 24 hrs by microdilution assay. The class given is functional. The following applies: ATCC 25922 INCQS 00033, 24 h.
Data set [22] has as its system Staphylococcus simulans. The experiment in a line: Antimicrobial activity against Staphylococcus simulans INCQS 00254 ATCC 27851 assessed as zone of inhibition at 5 mg/ml after 18 to 24 hrs by disc diffusion method. In kind it is functional. As to conditions: read-out: IZ.
The next data set relates to Proteus mirabilis. The experiment in a line: Antimicrobial activity against Proteus mirabilis INCQS 00095 ATCC 15290 assessed as zone of inhibition at 5 mg/ml after 18 to 24 hrs by disc diffusion method. The class given is functional. The following applies: read-out: IZ.
In data set [23] the test system is Staphylococcus epidermidis. The experiment in a line: Bactericidal activity against Staphylococcus epidermidis INCQS 00016 ATCC 12228 at 256 ug/ml incubated for 24 hrs followed by transfer of microbial suspension to agar plates and measured after 24 hrs post transfer by resazurin dye-based colorimetric analysis. In kind it is functional, organism-based. As to conditions: ATCC 12228 INCQS 00016. Summed up: as §1

For data set [24], the system named is Staphylococcus epidermidis. The experiment in a line: Antimicrobial activity against Staphylococcus epidermidis INCQS 00016 ATCC 12228 at 256 ug/ml after 24 hrs by microdilution assay. As to conditions: ATCC 12228 INCQS 00016. In kind it is functional, organism-based.

As to `COC(=O)c1c(C)nc(C)c2c1C(=O)C(Br)=C(N)C2=O`, the MBC stood at 32 µg/mL (≈ 94.4 µM) in the data set on Pseudomonas aeruginosa [1], 32 µg/mL (≈ 94.4 µM) in data set [9] and 8 µg/mL (≈ 23.6 µM) in the data set with Escherichia coli [19]. The zone of inhibition at 5000 µg/mL in the data set with Enterococcus faecalis worked out at 0 mm; in the data set on Staphylococcus aureus [3] it was 23 mm; in [8], 22 mm; with Staphylococcus aureus [11], 22 mm; in the data set on Klebsiella pneumoniae, 0 mm; with Escherichia coli [14] it was 30 mm. Also, the zone of inhibition at 5000 µg/mL in the data set on Pseudomonas aeruginosa [18] is 28 mm; with Staphylococcus simulans [22] it was 17 mm; in the data set on Proteus mirabilis, 0 mm. Also, the Ratio (in the data set with Escherichia coli [2]; in the data set on Pseudomonas aeruginosa [15]; in data set [16]) was 1 each time. For the same compound, the minimal inhibitory concentration (MIC) in data set [4] worked out at 32 µg/mL (≈ 94.4 µM); against Pseudomonas aeruginosa [12], 32 µg/mL (≈ 94.4 µM); in the data set with Escherichia coli [21], 8 µg/mL (≈ 23.6 µM). Besides, the result in the data set on Staphylococcus aureus [5], in the data set with Staphylococcus aureus [6], in the data set with Staphylococcus aureus [7], with Staphylococcus aureus [10], with Staphylococcus simulans [17] and in the data set on Staphylococcus simulans [20] was inactive. The hemolysis at 3 h, 200 ug/ml in [13] lay in the range of 10.1 to 14.4%.
Consider `CO[C@@H]1O[C@H](CNC2=C(Cl)C(=O)c3ccccc3C2=O)[C@H]2OC(C)(C)O[C@@H]12`, for which the values for the MBC in the data set with Pseudomonas aeruginosa [1] and in the data set with Escherichia coli [19] were 32 µg/mL (≈ 81.3 µM) and 8 µg/mL (≈ 20.3 µM), respectively. The zone of inhibition at 5000 µg/mL in the data set with Enterococcus faecalis worked out at 0 mm; with Staphylococcus aureus [3], 0 mm; in [8] it was 9 mm; in the data set on Staphylococcus aureus [11], 0 mm; in the data set with Klebsiella pneumoniae, 0 mm; in the data set with Escherichia coli [14] it was 10 mm. Further, the zone of inhibition at 5000 µg/mL in the data set on Pseudomonas aeruginosa [18] was 9 mm; in the data set with Staphylococcus simulans [22], 7 mm; in the data set on Proteus mirabilis, 0 mm. Further, in the data set on Escherichia coli [2], the Ratio stood at 1. Also, the outcome (in data set [23]; in the data set with Staphylococcus aureus [5]; with Staphylococcus aureus [6]; in the data set with Staphylococcus aureus [7]; in the data set on Staphylococcus aureus [10]; in data set [24]) was inactive. Also, the result in the data set on Staphylococcus simulans [17] and in the data set with Staphylococcus simulans [20] was inactive. The MIC against Pseudomonas aeruginosa [12] is 32 µg/mL (≈ 81.3 µM); with Escherichia coli [21], 8 µg/mL (≈ 20.3 µM). In data set [13], the hemolysis at 3 h, 200 ug/ml is less than 10%.
